{"source": "ChEMBL document CHEMBL4014289", "about": "“Synthesis and evaluation of a ligand targeting the μ and δ opioid receptors for drug delivery to lung cancer” (Bioorg Med Chem Lett, 2017)", "key": {"[1]": {"assay": "Displacement of [3H]DADLE from delta opioid receptor in guinea pig brain membrane", "type": "cell membranes, Cavia porcellus"}, "[2]": {"assay": "Antitumor activity against human SQC cells xenografted in nude mouse model assessed as tumor growth inhibition at 0.1 mg/kg administered daily relative to control", "type": "functional", "conditions": "read-out: TGI"}, "[3]": {"tested_on": "Kidney", "assay": "Drug uptake in Nu/Nu mouse kidney xenografted with HEK cells expressing delta opioid receptor (unknown origin)", "type": "ADME, tissue-based", "how_it_was_run": "(§1)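 Mice carrying HEK xenografts transfected with μ (HEK-mu) or δ (HEK-delta) opioid receptor. […] Mice were sacrificed at 4 h, and organs and tissues were collected and weighed. Radioactivity was counted against a standard tube and expressed as %ID/gram.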"}, "[4]": {"assay": "Drug uptake in Nu/Nu mouse tumor xenografted with HEK cells expressing delta opioid receptor (unknown origin)", "type": "ADME, Neoplasm", "how_it_was_run": "as §1"}, "[5]": {"tested_on": "Heart", "assay": "Drug uptake in Nu/Nu mouse heart xenografted with HEK cells expressing delta opioid receptor (unknown origin)", "type": "ADME, tissue-based", "how_it_was_run": "as §1"}, "[6]": {"tested_on": "Intestine", "assay": "Drug uptake in Nu/Nu mouse intestine xenografted with HEK cells expressing delta opioid receptor (unknown origin)", "type": "ADME, tissue-based", "how_it_was_run": "as §1"}, "[7]": {"tested_on": "Liver", "assay": "Drug uptake in Nu/Nu mouse liver xenografted with HEK cells expressing delta opioid receptor (unknown origin)", "type": "ADME, tissue-based", "how_it_was_run": "as §1"}, "[8]": {"tested_on": "Spleen", "assay": "Drug uptake in Nu/Nu mouse spleen xenografted with HEK cells expressing delta opioid receptor (unknown origin)", "type": "ADME, tissue-based", "how_it_was_run": "as §1"}, "[9]": {"assay": "Drug uptake in Nu/Nu mouse skin xenografted with HEK cells expressing delta opioid receptor (unknown origin)", "type": "ADME, Zone of skin", "how_it_was_run": "as §1"}, "[10]": {"molecular_target": "Mu-type opioid receptor (Homo sapiens) (UniProt P35372)", "sequence (P35372 whole entry)": "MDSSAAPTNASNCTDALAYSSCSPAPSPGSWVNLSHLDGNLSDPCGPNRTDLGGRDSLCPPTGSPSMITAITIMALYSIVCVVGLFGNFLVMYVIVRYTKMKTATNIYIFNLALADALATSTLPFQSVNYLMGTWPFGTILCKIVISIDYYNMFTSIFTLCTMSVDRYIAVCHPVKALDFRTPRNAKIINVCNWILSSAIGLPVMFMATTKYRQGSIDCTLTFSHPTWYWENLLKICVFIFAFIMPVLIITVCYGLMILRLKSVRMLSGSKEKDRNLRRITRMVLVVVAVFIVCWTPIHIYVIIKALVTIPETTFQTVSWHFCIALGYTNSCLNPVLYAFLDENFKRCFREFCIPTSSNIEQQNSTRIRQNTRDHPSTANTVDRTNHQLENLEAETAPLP", "assay": "Binding affinity to mu opioid receptor (unknown origin) expressed in HEK cells at 25 nM by confocal microscopic method", "type": "cell-based", "how_it_was_run": "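HEK cells transfected to overexpress the μ-opioid receptor were treated with 25 nM rhodamine-labelled naltrexone-derived conjugate for 1 h. […] Cell-associated fluorescence and internalisation were imaged by confocal microscopy.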"}, "[11]": {"molecular_target": "Delta-type opioid receptor (Homo sapiens) (UniProt P41143)", "sequence (P41143 whole entry)": "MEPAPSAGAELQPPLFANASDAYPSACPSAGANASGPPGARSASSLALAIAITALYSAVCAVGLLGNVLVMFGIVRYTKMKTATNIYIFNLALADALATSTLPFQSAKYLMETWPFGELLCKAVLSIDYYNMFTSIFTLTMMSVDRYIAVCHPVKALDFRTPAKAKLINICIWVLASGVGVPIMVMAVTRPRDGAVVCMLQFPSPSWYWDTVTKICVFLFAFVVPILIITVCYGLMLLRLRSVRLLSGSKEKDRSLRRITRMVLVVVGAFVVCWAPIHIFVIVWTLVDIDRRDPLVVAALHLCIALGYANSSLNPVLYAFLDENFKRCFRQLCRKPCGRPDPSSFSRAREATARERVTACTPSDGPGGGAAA", "assay": "Binding affinity to delta opioid receptor (unknown origin) expressed in HEK cells at 10 nM in presence of DOR antagonist […] after 1 hr by confocal microscopic method", "type": "cell-based", "how_it_was_run": "(§2)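 HEK cells transfected to overexpress the δ-opioid receptor were incubated with a rhodamine-labelled naltrexone-derived conjugate for 1 h. They were given the conjugate alone or with a 100-fold higher concentration of naltrindole as competitor. Uptake and internalisation were imaged by confocal microscopy.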"}, "[12]": {"molecular_target": "Delta-type opioid receptor (Homo sapiens) (UniProt P41143)", "assay": "Binding affinity to delta opioid receptor (unknown origin) expressed in HEK cells at 10 nM by confocal microscopic method", "type": "cell-based", "how_it_was_run": "as §2"}, "[13]": {"tested_on": "Intestine", "assay": "Drug uptake in Nu/Nu mouse intestine xenografted with HEK cells expressing mu opioid receptor (unknown origin)", "type": "ADME, tissue-based", "how_it_was_run": "as §1"}, "[14]": {"assay": "Drug uptake in Nu/Nu mouse skin xenografted with HEK cells expressing mu opioid receptor (unknown origin)", "type": "ADME, Zone of skin", "how_it_was_run": "as §1"}, "[15]": {"assay": "Drug uptake in Nu/Nu mouse tumor xenografted with HEK cells expressing mu opioid receptor (unknown origin)", "type": "ADME, Neoplasm", "how_it_was_run": "as §1"}, "[16]": {"tested_on": "Kidney", "assay": "Drug uptake in Nu/Nu mouse kidney xenografted with HEK cells expressing mu opioid receptor (unknown origin)", "type": "ADME, tissue-based", "how_it_was_run": "as §1"}}, "note": "Calls of active or inactive are those of the source. The rule behind the calls is not given here."}
{"smiles": "O=C1CC[C@@]2(O)[C@H]3Cc4ccc(O)c5c4[C@@]2(CCN3CC2CC2)[C@H]1O5", "note": "[NALTREXONE]", "values": [{"measurement": "Ki", "setting": "[1]", "value": 0.0105, "unit": "µM"}, {"measurement": "inhibition in vivo at 0.1 mg/kg", "setting": "[2]", "value": 84, "unit": "%"}]}
{"smiles": "NC(CNC(=O)CCOCCOCCOCCOCCNC(=O)CCC(=O)NCCCCCn1cc(-c2ccc(C(=O)N[C@@H]3CC[C@@]4(O)[C@H]5Cc6ccc(O)c7c6[C@@]4(CCN5CC4CC4)[C@H]3O7)cn2)nn1)C(=O)NCC(N)C(=O)NC(CC(=O)O)C(=O)NC(CS)C(=O)O", "note": "(stereo partly specified)", "values": [{"measurement": "Drug uptake", "setting": "[3]", "value": "Active"}, {"measurement": "Drug uptake", "setting": "[4]", "value": "Active"}, {"measurement": "Drug uptake", "setting": "[5]", "value": "Active"}, {"measurement": "Drug uptake", "setting": "[6]", "value": "Active"}, {"measurement": "Drug uptake", "setting": "[7]", "value": "Active"}, {"measurement": "Drug uptake", "setting": "[8]", "value": "Active"}, {"measurement": "Drug uptake", "setting": "[9]", "value": "Active"}]}
{"smiles": "CCN(CC)c1ccc2c(-c3ccc(NC(=S)NCC(=O)NCC(=O)N[C@@H]4CC[C@@]5(O)[C@H]6Cc7ccc(O)c8c7[C@@]5(CCN6CC5CC5)[C@H]4O8)cc3C(=O)O)c3ccc(=[N+](CC)CC)cc-3oc2c1", "values": [{"measurement": "Activity", "setting": "[10]", "value": "Active"}]}
{"smiles": "CCN(CC)c1ccc2c(-c3ccc(NC(=S)NCCCCCn4cc(-c5ccc(C(=O)N[C@@H]6CC[C@@]7(O)[C@H]8Cc9ccc(O)c%10c9[C@@]7(CCN8CC7CC7)[C@H]6O%10)cn5)nn4)cc3C(=O)O)c3ccc(=[N+](CC)CC)cc-3oc2c1", "values": [{"measurement": "Activity", "setting": "[11]", "value": "Active"}, {"measurement": "Activity", "setting": "[12]", "value": "Active"}]}
{"smiles": "NC(CNC(=O)CCOCCOCCOCCOCCNC(=O)CCC(=O)NCC(=O)NCC(=O)N[C@@H]1CC[C@@]2(O)[C@H]3Cc4ccc(O)c5c4[C@@]2(CCN3CC2CC2)[C@H]1O5)C(=O)NC(CC(=O)O)C(=O)NC(CS)C(=O)O", "note": "(stereo partly specified)", "values": [{"measurement": "Drug uptake", "setting": "[13]", "value": "Active"}, {"measurement": "Drug uptake", "setting": "[14]", "value": "Active"}, {"measurement": "Drug uptake", "setting": "[15]", "value": "Active"}, {"measurement": "Drug uptake", "setting": "[16]", "value": "Active"}]}
